Measured values: EPA's CvTdb concentration-time database
Values joined by “and” are separate entries in the source; they are usually repeats but may differ in a detail not shown here. Equal values may be shown once.

Assays:
human [1] = test: concentration in blood after dosing
Summary of the method: (§1)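 Data points giving concentration or amount against time came from published in vivo toxicokinetic studies and from two structured collections. PubMed searching, classifier screening and manual review located the studies. Most points were digitised from plot screenshots using WebPlotDigitizer, the rest were copied from tables, and all keep their reported units.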

human [2] = test: concentration in blood after dosing; negative times count back from the end of exposure; conditions: inhalation
Summary of the method: as §1

rat [3] = test: concentration in blood after dosing; conditions: inhalation
human [4] = test: concentration in expired air after dosing; negative times count back from the end of exposure; conditions: dosed: 1,3-butadiene, 5 ppm, inhalation, duration: 120 min
Summary of the method: as §1

rat [5] = test: concentration in lung after dosing; conditions: dosed: benzo[a]pyrene, inhalation, duration: 4 hr, F344
rat [6] = test: concentration in plasma after dosing; conditions: dosed: benzo[a]pyrene, inhalation, duration: 4 hr, F344

Cc1ccc(C)c(C)c1 [1,2,4-trimethylbenzene]
concentration in blood [nM], dosed: 1,2,4-trimethylbenzene
Conditions	2 ppm	25 ppm
human [1], 0.1793 h, inhalation, duration: 2 hr	–	970
human [1], 0.2345 h, inhalation, duration: 2 hr	67.7	–
human [1], 0.5655 h, inhalation, duration: 2 hr	52.6	–
human [1], 0.5931 h, inhalation, duration: 2 hr	–	459
human [1], 1.503 h, inhalation, duration: 2 hr	–	658
human [1], 2.579 h, inhalation, duration: 2 hr	–	404
human [1], 3.572 h, inhalation, duration: 2 hr	–	314
human [2], -0.2345 h, duration: 2 hr, during exposure	506	–
human [2], -0.2897 h, duration: 2 hr, during exposure	–	7180
human [2], -0.4552 h, duration: 2 hr, during exposure	–	7540
human [2], -0.4828 h, duration: 2 hr, during exposure	516	–
human [2], -0.731 h, duration: 2 hr, during exposure	433	–
human [2], -0.7862 h, duration: 2 hr, during exposure	–	6910
human [2], -0.9793 h, duration: 2 hr, during exposure	409	–
human [2], -1.007 h, duration: 2 hr, during exposure	–	6090
human [2], -1.228 h, duration: 2 hr, during exposure	327	–
human [2], -1.255 h, duration: 2 hr, during exposure	–	6030
human [2], -1.476 h, duration: 2 hr, during exposure	291	4460
human [2], -1.724 h, duration: 2 hr, during exposure	231	–
human [2], -1.752 h, duration: 2 hr, during exposure	–	3540
human [2], -1.89 h, duration: 2 hr, during exposure	147	–
human [2], -1.917 h, duration: 2 hr, during exposure	–	2540
human [2], -50 s, duration: 2 hr, during exposure	552	–
human [2], -248 s, duration: 2 hr, during exposure	–	7990

concentration in blood [nM], human [2], dosed: 1,2,4-trimethylbenzene, duration: 2 hr
Conditions	2 ppm	25 ppm
0.1241 h	249	–
0.1793 h	–	3640
0.2345 h	237	–
0.2621 h	–	3110
0.5655 h	164	2420
0.9793 h	87.2	–
1.062 h	–	1610
1.476 h	95.1	–
1.531 h	–	1360
1.972 h	–	989
2.524 h	75.3	863
2.966 h	51.5	–
3.186 h	–	790
3.517 h	–	683
3.959 h	–	614
11.99 h	–	171
21.97 h	–	134
248 s	288	4170

C=CC=C [1,3-butadiene]
rat [3], dosed: 1,3-butadiene, duration: 6 hr, Sprague Dawley
Conditions	concentration in blood [nM]
1.898 h, 63 ppm	1290
1.898 h, 616 ppm	15300
1.898 h, 1249 ppm	31200
2.9 h, 63 ppm	1400
2.9 h, 616 ppm	17200
2.9 h, 1249 ppm	35400
3.895 h, 63 ppm	1250
3.895 h, 616 ppm	16500
3.903 h, 1249 ppm	38700
5.893 h, 616 ppm	18500
5.901 h, 63 ppm	1260
5.901 h, 1249 ppm	39600
5.931 h, 1249 ppm	9110
5.962 h, 1249 ppm	6000
5.977 h, 63 ppm	342
5.993 h, 616 ppm	4050
6.016 h, 1249 ppm	7440
6.077 h, 63 ppm	286
6.092 h, 616 ppm	2800
6.092 h, 1249 ppm	4210
6.176 h, 1249 ppm	4260
6.184 h, 616 ppm	3100
6.23 h, 63 ppm	198
6.314 h, 63 ppm	181
6.329 h, 616 ppm	2350
6.391 h, 63 ppm	101

human [4]
Conditions	concentration in expired air [ppm]
0.1234 h	0.329
0.1404 h	0.298
0.1642 h	0.278
0.1948 h	0.278
0.2288 h	0.267
0.2661 h	0.267
0.3375 h	0.226
0.402 h	0.206
0.436 h	0.185
0.4734 h	0.175
0.5006 h	0.144
0.5447 h	0.144
0.6059 h	0.144
0.6602 h	0.123
0.701 h	0.123
0.7588 h	0.103
0.8029 h	0.103
0.8505 h	0.0823
0.9049 h	0.0823
16 s	4.55
77 s	0.782
126 s	0.535
200 s	0.473
249 s	0.35
334 s	0.37

human [4], during exposure
Conditions	concentration in expired air [ppm]
-1.834 h	3.95
-1.67 h	4.25
-1.501 h	3.62
-1.331 h	4.38
-1.168 h	4.56
-0.9977 h	3.77
-0.8313 h	3.79
-0.6614 h	4.14
-0.3284 h	4.31
-0.1653 h	4.58

CCC(C)(C)OC [tert-amyl methyl ether]
dosed: tert-amyl methyl ether
Conditions	concentration in blood [nM]
human [1], 0 h, 3.8 ppm, inhalation, duration: 4 hr	589
human [1], 2.022 h, 3.8 ppm, inhalation, duration: 4 hr	208
human [1], 2.034 h, 38.4 ppm, inhalation, duration: 4 hr	1350
human [1], 3.985 h, 38.4 ppm, inhalation, duration: 4 hr	801
human [1], 4.008 h, 3.8 ppm, inhalation, duration: 4 hr	139
human [1], 6.018 h, 38.4 ppm, inhalation, duration: 4 hr	611
human [1], 6.02 h, 3.8 ppm, inhalation, duration: 4 hr	111
human [1], 7.969 h, 38.4 ppm, inhalation, duration: 4 hr	438
human [1], 9.976 h, 38.4 ppm, inhalation, duration: 4 hr	225
human [1], 10.01 h, 3.8 ppm, inhalation, duration: 4 hr	85
human [1], 12.01 h, 38.4 ppm, inhalation, duration: 4 hr	183
human [1], 12.05 h, 3.8 ppm, inhalation, duration: 4 hr	73.7
human [1], 99 s, 38.4 ppm, inhalation, duration: 4 hr	4500
human [2], 0.7676 h, 15 ppm, duration: 4 hr, male	2300
human [2], 1.198 h, 15 ppm, duration: 4 hr, male	1900
human [2], 2.571 h, 15 ppm, duration: 4 hr, male	1140
human [2], 7.198 h, 15 ppm, duration: 4 hr, male	344
human [2], 19.78 h, 15 ppm, duration: 4 hr, male	86.8
human [2], 338 s, 15 ppm, duration: 4 hr, male	4220

human [1], dosed: tert-amyl methyl ether, oral
Conditions	concentration in blood [nM]
1.016 h, 15 mg	145
1.043 h, 5 mg	60.8
2.059 h, 15 mg	70.2
2.113 h, 5 mg	29.4
3.073 h, 5 mg	13.9
4.009 h, 15 mg	33
4.034 h, 5 mg	9.2
6.041 h, 15 mg	19.9
6.064 h, 5 mg	6.34
8.046 h, 15 mg	16.9
8.067 h, 5 mg	3.85
9.995 h, 15 mg	9.91
10.04 h, 5 mg	3.13
12 h, 15 mg	4.16

human [2], dosed: tert-amyl methyl ether, 15 ppm, duration: 4 hr, male, during exposure
Conditions	concentration in blood [nM]
-4 h	6.05
-3.022 h	1710
-1.895 h	3490
-0.981 h	3580

CCCCCCCC [octane]
concentration in blood, rat [3], dosed: octane, duration: 2 hr, male, Fischer-344
Conditions	0.1291 h	0.3815 h	0.705 h	171 s	183 s
1000 ppm	3810 ng/mL and 4510 ng/mL	1730 ng/mL and 2020 ng/mL	777 ng/mL and 960 ng/mL	5730 ng/mL and 7180 ng/mL	–
5000 ppm	–	–	–	–	30200 ng/mL and 25900 ng/mL and 22800 ng/mL

Oc1ccc2cc3ccc4cccc5ccc(c2c1)c3c45 [9-hydroxy benzo[a]pyrene]
Conditions	concentration in lung, 0.05 h [ng/mL]	concentration in lung, 1 h [ng/mL]	concentration in lung, 2 h [ng/mL]	concentration in lung, 4 h [ng/mL]	concentration in plasma, 0.5 h [ng/mL]	concentration in plasma, 1 h [ng/mL]	concentration in plasma, 2 h [ng/mL]	concentration in plasma, 4 h [ng/mL]
rat [5], 0.1 mg/m^3, female	0.389	3.61	0.814	0.209	–	–	–	–
rat [5], 0.1 mg/m^3, male	0.387	3.82	1.62	0.206	–	–	–	–
rat [5], 1 mg/m^3, female	11.8	15.5	14.6	1.6	–	–	–	–
rat [5], 1 mg/m^3, male	4.34	14.2	4.36	2.55	–	–	–	–
rat [5], 2.5 mg/m^3, female	23.9	52.2	12.3	1.49	–	–	–	–
rat [5], 2.5 mg/m^3, male	21.7	48.1	8.15	3.18	–	–	–	–
rat [6], 0.1 mg/m^3, female	–	–	–	–	0.0614	0.243	0.122	0.00678
rat [6], 0.1 mg/m^3, male	–	–	–	–	0.1	0.302	0.102	0.0105
rat [6], 1 mg/m^3, female	–	–	–	–	0.339	5.95	0.303	0.00674
rat [6], 1 mg/m^3, male	–	–	–	–	0.606	8.58	0.97	0.00272
rat [6], 2.5 mg/m^3, female	–	–	–	–	4.93	29.3	5.63	0.276
rat [6], 2.5 mg/m^3, male	–	–	–	–	5.6	33.1	7.14	0.363
